Only some compounds are listed: those with a hit (about 3.1% of all), similar ones and a draw of the others.
F508del corr = F508del CFTR correction, initial screen, CFBE line, single point; hit rate 0.36% among 350,000; CFBE cells, YFP halide quenching; stimulated with forskolin plus potentiator P3; % fluorescence drop versus neutral controls; activity (quench increase), % at 7.58 µM;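 active = mean added fluorescence quench of at least 8% versus neutral control, with both replicates also reaching 8%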;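 also: cells transiently co-express mutant CFTR-F508del with the halide-sensitive YFP; corrector assay measuring rescue of mutant channel to the surface after 24 h compound exposure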
INS-1E GSIS act = GLuc luminescence reporter in INS-1E cells, primary screen for activators of glucose-dependent secretion of insulin. activation, % at 16.6 µM. AID 743287, 2014. hit rate 0.61% among 370,000. INS-1E GLuc reporter insulin secretion, 2-3 h;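 active = lowest replicate activation of at least 40%, so every replicate reaches that level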;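 also: 0% = median of neutral control wells and 100% = median of IBMX positive control wells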
rRNA inh HTS = reduced GFP signal of wild-type E. coli, primary screen, bacterial rRNA inhibitor project, GFP/RFP fluorescence, OD600, single point; AID 720706, 2013; hit rate 1.6% among 350,000; E. coli WT GFP vs humanized-ribosome RFP mutants, 24 h; active compounds read low; DMSO median 0, no signal -100; GFP signal change (wild-type ribosome), % (concentration not given with the values);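 active = significant combined selectivity score with lowered wild-type GFP, culture density cut under 30%, mutant RFP and density less affected; inactive = any of these conditions unmet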
Cneo AK release = Cryptococcus neoformans cell lysis inducers, primary screen, AK release luminescence, single concentration; hit rate 0.2% among 360,000; lysis activity, % at 15 µM; C. neoformans lysis, adenylate kinase release luminescence, 4 h; normalised: neutral wells 0, clomiphene wells 100; AID 651654, 2012;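 active = mean lysis activity across replicates of at least 80%, whatever share of replicates individually reach that level; inactive = mean lysis activity below 80%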
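Assay system: log-phase C. neoformans yeast / Quantity: yeast cell density of 5 × 10^6 cells/mL / Medium: fresh YPD growth medium / Compound: single dose / Timing: static 4 h at 37 °C with compound, 1 h detection / Measured by: adenylate kinase release luminescence / Read-out: lysis from increased AK signal / Benchmarks: Clomiphene as positive lysis control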
Env fusion inh = inhibitors of HIV-1 Env-driven cell-cell fusion, primary screen, HeLa-JRFL effector, CEM21 target cells, luciferase; inhibition, % at 12.3 µM; AID 651610, 2012; hit rate 1.1% among 360,000;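 active = mean replicate inhibition score of at least 50 and every replicate individually at or above 50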;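 also: 0% = plate neutral controls and 100% = maraviroc near 300 nM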
miR122 inh = miR-122 Renilla sensor signal increase in Huh7, primary screen, miR-122 inhibitor project, cell-based, single point, plate reader; activation (reporter increase), % at 12.5 µM; Huh7 miR-122 Renilla luciferase sensor, 48 h; neutral wells = 0, positive control = 100; hit rate 0.3% among 340,000;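 active = mean replicate activation score at least 90 and every replicate individually at or above 90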;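 also: higher luciferase means less miR-122 activity so hits act as miR-122 inhibitors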
An asterisk follows results filed as active; [ ] = dose if it differs, or a comment.

Results for O=c1oc(=S)oc2c1[C@H](c1ccc(Cl)cc1)O[C@H](C1CC1)C2 ?
F508del corr: 2; INS-1E GSIS act: 6; rRNA inh HTS: -43*; Env fusion inh: 1

How did CC(C)Cc1ccc(/C=C/C(=O)N2CCCCC2)cc1 do in these assays?
F508del corr: -1; INS-1E GSIS act: -7; rRNA inh HTS: 2; Env fusion inh: -23

How did O=C1C=C(O)c2cccc(O)c2C1=O do in these assays?
F508del corr: -3; Cneo AK release: 2; miR122 inh: -6

What do the screens show for `Cc1ccccc1-c1ccccc1[C@H]1[C@@H](CO)N(C(=O)c2ccccc2)[C@H]1C#N`?
F508del corr: -1; INS-1E GSIS act: -5; rRNA inh HTS: 4

What do the screens show for `CC(=O)N1CC(=O)N2[C@@H](CO)[C@H](c3ccc(-c4ccc(C(=O)N(C)C)cc4)cc3)[C@@H]2C1`?
F508del corr: -4; INS-1E GSIS act: 5; rRNA inh HTS: -1

Results for CCC(=O)N(C)C[C@H]1Oc2ncc(-c3ccc(C#N)cc3)cc2C(=O)N([C@@H](C)CO)C[C@@H]1C ?
F508del corr: 2; INS-1E GSIS act: -3; rRNA inh HTS: -3; Cneo AK release: 0; Env fusion inh: -1[16.7 µM]; miR122 inh: 2[16.7 µM]

How did CO[C@H]1CN(C)C(=O)c2cc(NS(=O)(=O)c3ccc(Oc4ccccc4)cc3)ccc2OC[C@@H](C)NC[C@@H]1C do in these assays?
F508del corr: -1; INS-1E GSIS act: -6; rRNA inh HTS: -4; Cneo AK release: -1; Env fusion inh: -10[16.7 µM]; miR122 inh: -4[16.7 µM]

Results for O=C(Cn1ccccc1=O)c1ccc(Cl)cc1 ?
F508del corr: -2; INS-1E GSIS act: 10; rRNA inh HTS: 1; Env fusion inh: 3

What do the screens show for `CCCc1cn(CC[C@H]2CC[C@@H](NC(=O)C3CCCC3)[C@@H](CO)O2)nn1`?
F508del corr: 0; INS-1E GSIS act: -20; rRNA inh HTS: 4; Cneo AK release: 60; Env fusion inh: -5[16.7 µM]; miR122 inh: 11[16.7 µM]

How did O=C(Nc1ccc2c(c1)OCCO2)C1CCN(S(=O)(=O)c2ccc3c(c2)OCCO3)CC1 do in these assays?
INS-1E GSIS act: -9; rRNA inh HTS: -32*; Cneo AK release: 1; Env fusion inh: 6; miR122 inh: 4

What do the screens show for `COc1cccc(NC(=O)CN2C(=O)NC3(CCCCCC3)C2=O)c1`?
F508del corr: 8.8*; rRNA inh HTS: 4; Cneo AK release: 2; Env fusion inh: -4

How did CCOc1ccccc1NC(=O)c1csc(C)c1C do in these assays?
F508del corr: 1; INS-1E GSIS act: 0; rRNA inh HTS: -31*; Cneo AK release: -7; Env fusion inh: -21

How did Cc1ccc(C(=O)c2sc3c(c2N)c(=O)[nH]c(=O)n3CCc2ccccc2)cc1 do in these assays?
INS-1E GSIS act: 25; Env fusion inh: 11

Results for O=C(C[C@H]1CC[C@@H]2[C@H](COC[C@H](O)CN2C(=O)c2cnccn2)O1)NCc1ccccc1 ?
F508del corr: -2; INS-1E GSIS act: 3; rRNA inh HTS: 5; Cneo AK release: 0; miR122 inh: 5[16.7 µM]

Results for C[C@H]1CCCCO[C@H](CN(C)C(=O)Nc2ccc(C(F)(F)F)cc2)[C@@H](C)CN([C@@H](C)CO)C(=O)c2cc(NC(=O)Nc3ccccc3)ccc2O1 ?
F508del corr: -3; INS-1E GSIS act: 2; rRNA inh HTS: 4; Cneo AK release: 1; Env fusion inh: 64*[16.7 µM]; miR122 inh: -5[16.7 µM]

What do the screens show for `COc1ccc(C(=O)NCCc2ccccn2)cc1S(=O)(=O)Nc1ccc(Br)cc1`?
F508del corr: 0; INS-1E GSIS act: -41; rRNA inh HTS: -20*; Cneo AK release: 2

Results for Cc1ccc(CNC(=O)CSc2nc3ccccc3c(=O)n2CC2CCCO2)cc1 (centres undefined) ?
F508del corr: 4; INS-1E GSIS act: 1; Cneo AK release: 2; miR122 inh: -8

Results for Cc1cc(C)c(C)c(S(=O)(=O)Nc2ccc(C(=O)N3CCCC3)cc2)c1C ?
F508del corr: 3; INS-1E GSIS act: -9; rRNA inh HTS: -15; Cneo AK release: 3; Env fusion inh: 6; miR122 inh: 135*

Results for Cc1ccc(/C=C2/NC(=O)N(Cc3ccc(Br)cc3)C2=O)o1 ?
INS-1E GSIS act: 57*; Cneo AK release: 7; Env fusion inh: -2; miR122 inh: 1

How did Cc1ccc(C(=O)N/C(=C\c2ccccc2)C(=O)OCc2ccccc2)cc1 do in these assays?
INS-1E GSIS act: -23

What do the screens show for `CCS(=O)(=O)N1CCCCN2[C@H](CO)[C@@H](c3ccc(C#CC(C)(C)O)cc3)[C@@H]2C1`?
F508del corr: 0; INS-1E GSIS act: 7; rRNA inh HTS: 3; Cneo AK release: 0; miR122 inh: -1[16.7 µM]

Results for CCn1c(SCC(=O)NCCc2ccc(OC)c(OC)c2)nc2c([nH]c3ccccc32)c1=O ?
F508del corr: 2; INS-1E GSIS act: -2; rRNA inh HTS: 7; Cneo AK release: 0; Env fusion inh: 70*; miR122 inh: 1

Results for CCCNC(=O)C1(C)CCN(C(=O)c2cccc(C(F)(F)F)c2)C1 (centres undefined) ?
F508del corr: -2; INS-1E GSIS act: 45*; rRNA inh HTS: 10; Cneo AK release: 0; Env fusion inh: -18; miR122 inh: 2

How did CN1c2ccc(Br)cc2[C@@H]2[C@@H](CCN2C(=O)C2CCCCC2)[C@@H]1CO do in these assays?
F508del corr: 4; INS-1E GSIS act: -34; rRNA inh HTS: -37; Cneo AK release: 57; miR122 inh: -5[16.7 µM]
